ChEMBL document CHEMBL3865803, “Bicyclic octahydrocyclohepta[b]pyrrol-4(1H)one derivatives as novel selective anti-hepatitis C virus agents” (Eur J Med Chem, 2016)

Key:
[1] = system: Hepatitis C virus; experiment: Antiviral activity against HCV genotype 2a infected in human Huh7.5-FGR-JC1-Rluc2A replicon cells assessed as inhibition of viral RNA replication at 50 uM measured after 48 hrs by luciferase reporter gene assay relative to control; format: functional, Hepacivirus hominis; settings: Huh-7, 48 h
How it was run: (§1)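 Replicon cells (gt1b firefly luciferase; gt2a Renilla luciferase) in DMEM/10% FBS with G418, ~1 × 10^4 cells/well, dosed 12 h after seeding with 50 µM compound or DMSO (1% final) for 48 h at 37 °C. Cells were PBS-washed and luciferase read; % inhibition was taken versus DMSO-treated cells, mean±SD, n=3.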

[2] = Cytotoxicity against human Huh7.5 cells measured after 48 hrs by MTS assay; format: toxicity, cell-based, Huh-7; settings: for CC50 at 48 h: Huh7.5 cells; for Activity: huh-7, 48 h
How it was run: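 Parental Huh7.5 cells were treated 12 h after seeding with 8-10 dilutions of compound or DMSO (1% final) for 48 h at 37 °C. Viability was read by MTS bioreduction to formazan. CC50 is the concentration halving the MTS signal, mean ± SD of three independent experiments.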

[3] = system: Hepatitis C virus; experiment: Antiviral activity against HCV genotype 1b infected in human Huh7/Rep-Feo1b replicon cells assessed as inhibition of viral RNA replication at 50 uM measured after 48 hrs by luciferase reporter gene assay relative to control; format: functional, Hepacivirus hominis; settings: Huh-7, 48 h; how it was run: as §1
[4] = system: Hepatitis C virus; experiment: Antiviral activity against HCV genotype 1b infected in human Huh7/Rep-Feo1b replicon cells assessed as inhibition of viral RNA replication measured after 48 hrs by luciferase reporter gene assay; format: functional, cell-based, Hepacivirus hominis; settings: Huh-7, 48 h
How it was run: (§2)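 EC50 from concentration-response in replicon cells (gt1b firefly, gt2a Renilla luciferase reporter) maintained with G418. Compound added 12 h post-seeding (~1 × 10^4 cells/well), 48 h exposure, DMSO 1% final. Luciferase was compared with DMSO controls; the value is the mean ± SD of three independent 8-12 point quarter-log dilution series, calculated with CalcuSyn.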

[5] = Selectivity index, ratio of CC50 for human Huh7.5 cells to EC50 for HCV genotype 1b infected in human Huh7/Rep-Feo1b replicon cells; set-up: species or system Huh-7
[6] = Selectivity index, ratio of CC50 for human Huh7.5 cells to EC50 for HCV genotype 2a infected in human Huh7.5-FGR-JC1-Rluc2A replicon cells; set-up: species or system Huh-7
[7] = system: Hepatitis C virus; experiment: Antiviral activity against HCV genotype 2a infected in human Huh7.5-FGR-JC1-Rluc2A replicon cells assessed as inhibition of viral RNA replication incubated for 48 hrs by luciferase reporter gene assay; format: functional, cell-based, Hepacivirus hominis; settings: Huh-7, 48 h; how it was run: as §2

| SMILES | inhibition at 50 µM [1] [%] | CC50 at 48 h [2] [µM] | Activity [2] [%] | inhibition at 50 µM [3] [%] | EC50 [4] [µM] | Ratio CC50/EC50 [5] | Ratio CC50/EC50 [6] | EC50 [7] [µM] |
| --- | --- | --- | --- | --- | --- | --- | --- | --- |
| CCOC(=O)[C@H](C)N1CC[C@H]2C(=O)CCCC[C@@H]21 | 83 |  |  |  |  |  |  |  |
| CCOC(=O)[C@@H](C)N1CC[C@H]2C(=O)CCCC[C@@H]21 | 38 | > 100 | 88 | 24 |  |  |  |  |
| OC1CCCC[C@H]2[C@H]1[C@@H](c1cccc(F)c1)CN2Cc1ccccc1 (mixture of isomers) | 99 | 36.9 | 28 | 99 | 2 | 18.4 | 30.8 | 1.2 |
| Cc1ccc(S(=O)(=O)N2[C@H](C(=O)O)C[C@@H]3/C(=N/Nc4ccccc4)CCCC[C@@H]32)cc1 (racemic) | 81 | > 200 |  | 25 |  |  | >7.6 | 26.3 |
| O=C1CCCC[C@@H]2[C@@H]1[C@H](c1cccc(F)c1)CN2Cc1ccccc1 (racemic) | 97 | > 50 | 63 | 83 | 11.7 | >4.2 | >31.8 | 1.6 |
| Cc1ccc(S(=O)(=O)N2[C@H](C(=O)N3CCOCC3)C[C@@H]3C(=O)CCCC[C@@H]32)cc1 (racemic) | 12 | > 200 |  | 19 |  |  |  |  |
| Cc1ccc(S(=O)(=O)N2[C@H](C(=O)NCCc3ccccc3)C[C@@H]3C(=O)CCCC[C@@H]32)cc1 (racemic) | 48 | 153 |  | 66 | 28.1 | 5.4 |  |  |
| Cc1ccc(S(=O)(=O)N2[C@H]3CCCCC(=O)[C@@]3(C)C[C@H]2C(=O)O)cc1 (racemic) | 33 | > 200 |  | 41 |  |  |  |  |
| O=C1CCCC[C@@H]2[C@@H](N1)[C@H](c1cccc(F)c1)CN2Cc1ccccc1 (racemic) | 80 |  |  | 49 |  |  |  |  |
| C[C@]12C[C@@H](Cc3ccccc3)N(Cc3ccccc3)[C@H]1CCCC(=O)N2 (racemic) | 95 | > 50 | 60 | 87 | 18.2 | >2.7 | >4.3 | 11.5 |
| CCOC(=O)[C@@H]1C[C@@H]2[C@@H](CCC[C@@H]2O)N1S(=O)(=O)c1ccc(C)cc1 (racemic) | 45 | > 150 | 93 | 38 |  |  |  |  |
| CCOC(=O)[C@@H]1C[C@@H]2NC(=O)CCCC[C@@H]2N1S(=O)(=O)c1ccc(C)cc1 (racemic) | 71 | 143 | 92 | 66 | 11.6 | 12.4 | 17.4 | 8.2 |
| Cc1ccc(S(=O)(=O)N2[C@H](C(N)=O)C[C@@H]3C(=O)CCCC[C@@H]32)cc1 (racemic) | 38 | > 200 |  |  |  |  |  |  |
| CCOC(=O)[C@@H]1C[C@@H]2[C@@H](O)CCCC[C@@H]2N1S(=O)(=O)c1ccc(C)cc1 (racemic) | 77 | > 200 |  | 22 |  |  | 7.3 | 27.6 |
| O=C(O)[C@@H]1C[C@H]2[C@@H](O)CCC[C@H]2N1 (racemic) | 12 |  |  |  |  |  |  |  |
| O=C1CCCC[C@H]2[C@H](N1)[C@@H](c1ccccc1)CN2Cc1ccccc1 (racemic) | 59 | > 200 | 98 | 80 | 24.1 | >8.3 | >16.1 | 12.4 |
| COc1cccc([C@@H]2CN(Cc3ccccc3)[C@@H]3CCCCC(=O)N[C@H]32)c1 (racemic) | 54 |  |  | 59 |  |  |  |  |
| Cc1ccc(S(=O)(=O)N2[C@H](C(=O)O)C[C@@H]3C(=O)CCCC[C@@H]32)cc1 (racemic) | 42 | > 200 |  | 14 |  |  |  |  |
| Cl.Cl.Fc1cccc([C@@H]2CN(Cc3ccccc3)[C@@H]3CCCCCN[C@H]32)c1 (racemic) | 61 | < 50 | 11 | 98 |  |  |  |  |
| O=C1CCCC[C@@H]2[C@H]1[C@@H](c1ccccc1)CN2Cc1ccccc1 (racemic) | 4 |  |  | 38 |  |  |  |  |
| O=C1CCCC[C@@H]2[C@H](C[C@H](Cc3ccccc3)N2Cc2ccccc2)N1 (racemic) | 99 | > 50 | 61 | 82 | 7.5 | >6.6 | >8.8 | 5.6 |
| CC(C)(C)OC(=O)N1CC[C@H]2[C@H](C(=O)C1)[C@@H](c1ccccc1)CN2Cc1ccccc1 (racemic) | 99 | > 50 | 61 | 94 | 9 | >5.5 | >11.2 | 4.47 |
| O=C1CCCC[C@@H]2[C@H]1[C@@H](c1ccccc1)CN2S(=O)(=O)c1ccccc1 (racemic) | 88 | > 200 | 84 | 78 | 16.5 | 12.1 | 17.6 | 11.4 |
| CCOC(=O)[C@@H]1C[C@@H]2C(=O)CCCC[C@@H]2N1S(=O)(=O)c1ccnn1C (racemic) | 17 | > 200 |  |  |  |  |  |  |
| CCOC(=O)[C@@H]1C[C@@H]2/C(=N/OCc3ccccc3)CCCC[C@@H]2N1S(=O)(=O)c1ccc(C)cc1 (racemic) | 30 | > 200 |  |  |  |  |  |  |
| CC(C)(C)OC(=O)N1CC[C@@H]2NC[C@H](c3ccccc3)[C@H]2C(=O)C1.Cl (racemic) | 47 | > 150 | 97 | 48 |  |  |  |  |
| CCNC(=O)[C@@H]1C[C@@H]2C(=O)CCCC[C@@H]2N1S(=O)(=O)c1ccc(C)cc1 (racemic) | 39 | > 200 |  | 15 |  |  |  |  |
| CCOC(=O)[C@@H]1C[C@@H]2C(=O)CCCC[C@@H]2N1S(=O)(=O)c1ccc(Cl)cc1 (racemic) | 60 | > 200 |  | 32 |  |  | 8.4 | 23.8 |
